Here are results for one compound from ChEMBL document CHEMBL3407395, “Synthesis, characterization, and optimization for in vivo delivery of a nonselective isopeptidase inhibitor as new antineoplastic agent” (J Med Chem, 2015).

In one assay the test system is T98G. Description: Induction of apoptosis in human T98G cells assessed as caspase activation at 0.6 to 10 uM after 24 hrs by rhodamine-based fluorescence assay. The class given is functional, cell-based. The gist of the method: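 U87MG or T98G cells exposed 24 h to the listed concentrations. Caspase activity was read as relative fluorescence units from the rhodamine 110 bis-(N-Z-L-aspartyl-L-glutamyl-L-valyl-aspartic acid amide) fluorogenic substrate.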

Assay [1] has as its target T1, Ubiquitin carboxyl-terminal hydrolase isozyme L5 (Homo sapiens, UniProt Q9Y5K5).
T1 sequence (Q9Y5K5 whole entry): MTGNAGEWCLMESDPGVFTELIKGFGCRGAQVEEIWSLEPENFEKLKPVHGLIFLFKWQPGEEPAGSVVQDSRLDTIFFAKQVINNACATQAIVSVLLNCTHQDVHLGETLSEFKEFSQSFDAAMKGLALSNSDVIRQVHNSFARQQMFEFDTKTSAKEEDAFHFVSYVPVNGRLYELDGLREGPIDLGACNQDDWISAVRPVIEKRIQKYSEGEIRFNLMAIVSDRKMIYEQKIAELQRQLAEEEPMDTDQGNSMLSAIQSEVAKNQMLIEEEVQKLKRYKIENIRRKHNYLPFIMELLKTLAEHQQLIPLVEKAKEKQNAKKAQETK
Description: Inhibition of GST-tagged UCHL5 (unknown origin) using Ub-AMC as substrate preincubated for 30 mins before substrate addition measured after 60 mins by fluorescence assay. The gist of the method: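 Purified isopeptidase activity was measured with ubiquitin-AMC as fluorogenic substrate; IC50 was derived from inhibition.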

Assay [2] can be described thus: Cytotoxicity against human Hep3B cells after 48 hrs by resazurin assay. The class given is functional, cell-based, Hep 3B2.
Assay [3] relates to A549. The assay can be described thus: Induction of cell death in human A549 cells assessed as accumulation of Noxa at 1 to 5 uM after 24 hrs by immunoblot assay. The format is functional, cell-based. The gist of the method: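 A549 cells dosed at three levels (2.5, 5, 10 µM or 1, 2.5, 5 µM depending on inhibitor); lysates made after 24 h. Immunoblots probed poly-ubiquitin, p53 and Noxa, quantified by densitometry; mean of two experiments.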
Background: Immunoblotting shows a protein as a band on a membrane.

Assay [4] relates to A-375. The assay can be described thus: Induction of cell death in human A375 cells at 2.5 to 10 uM after 48 hrs by trypan blue assay. The class given is functional, cell-based. In outline:
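A549 or A375 cells treated 48 h with 2.5–10 µM. Cell death was scored by trypan blue exclusion as a function of concentration.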

Assay [5] has as its system A549. Description: Induction of cell death in human A549 cells at 10 uM after 24 to 72 hrs by trypan blue assay. The class given is functional, cell-based. In outline: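 A549 cells given 10 µM for 24–72 h. Cell death was scored by trypan blue at each time point.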
The subject of assay [6] is A549. The assay can be described thus: Induction of cell death in human A549 cells assessed as accumulation of poly-ubiquitinated proteins at 10 uM after 48 hrs by immunoblot assay. The format is functional, cell-based. The gist of the method:
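A549 cells grown in normal or A375-conditioned medium, treated with 10 µM. Immunoblots probed poly-ubiquitin accumulation, p53 stabilization and Noxa induction.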

Assay [7] has as its system A-375. The assay can be described thus: Induction of cell death in human A375 cells assessed as accumulation of poly-ubiquitinated proteins at 10 uM after 24 hrs by immunoblot assay. The class given is functional, cell-based.

Each structure is given as a SMILES string. Activity calls are given as the source filed them. No cut-off for these calls is given here.

`O=C1/C(=C/c2ccc([N+](=O)[O-])cc2)CC(O)C/C1=C\c1ccc([N+](=O)[O-])cc1` (stereo not drawn): the outcome in the assay on T98G, in the assay on A549 [3], in the assay on A-375 [4], in the assay with A549 [5], with A549 [6] and in the assay on A-375 [7] was Active. In addition, the IC50 in assay [1] is 43 µM; in assay [2], 8.5 µM.

What is called IC50 is the concentration at which inhibition is half-maximal. High values mean lower potency, low ones higher potency.
